We go through three compounds from publication PMC8319936 (ACS Omega, 2021).

One data set is described as follows: Rat pharmacokinetics. Format: in vivo, Sprague Dawley rats. Particulars: Sprague Dawley, plasma. The gist of the method: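 Sprague Dawley rats (N = 3) were dosed i.v. at 1 mpk in 70% PEG or by oral gavage as a methylcellulose suspension. Serial blood samples were anticoagulated and centrifuged to plasma. Parent compound was quantified in plasma, and PK parameters were calculated by noncompartmental analysis.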

A further data set is described as follows: Caco-2 permeability. The class given is in vitro ADME. Particulars: human, Caco-2, pH 7.4. Summed up:
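Caco-2 cells were seeded at 80,000 cells/cm2 on polycarbonate Transwell filters and grown 21–25 days. Monolayers were pre-equilibrated with HBSS pH 7.4 for 30 min at 37 °C. Dosing solution was 50 mM nominal in HBSS, stirred overnight at room temperature, filtered and added apically (A/B) or basolaterally (B/A). Receiver sampled at 15–150 min, in duplicate. Papp (cm/s) by LC/MS/MS.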
(In general: Passage across Caco-2 layers is used to estimate intestinal permeability.)

The nature of a further data set: PAMPA permeability. Format: in vitro ADME. A general note: In PAMPA a lipid-coated filter parts donor from acceptor wells.
The nature of the next data set: hPPB. Format: in vitro ADME. Particulars: human.
Data set [1] addresses catalytic domain of recombinant human MMP-8 (Homo sapiens, UniProt P22894). As to the kind of experiment: MMP-8 biochemical assay. The gist of the method:
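FRET cleavage assay with 2 nM recombinant human MMP-8 catalytic domain and 2 μM quenched FRET peptide substrate. Incubated 30 min at 28 °C/80% humidity; fluorescence read at ex 485/em 535 nm.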

In data set [2] the test system is collagen antibody-induced arthritis. Kind of data set: Murine collagen antibody-induced arthritis. Format: in vivo, female B10.RIII mice. Particulars: 100 mg/kg twice daily oral gavage from day 4, day 14. Summed up: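 Female B10.RIII mice, 8–10 weeks old, received 2 mg anti-collagen II monoclonal antibody cocktail i.p., then 37.5 μg LPS i.p. 3 days later. From day 4, compounds or vehicle (1% CMC, 0.015% Tween 80, 10 mL/kg) were given by oral gavage twice daily. Each limb was scored visually daily, days 3–14, and group mean computed. Body weight recorded every other day.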

Data set [3] addresses catalytic domain of human MMP13 (Homo sapiens, UniProt P45452). Kind of data set: Biochemical MMP-13 FRET assay. Particulars: vs compound 13.

Broadly, the half-life is how long it takes for the measured level to halve. A low value points to rapid decline. The Papp A→B is how fast a substance crosses the layer from the apical side. A high value points to fast passage. One may read the Papp B→A as how fast a substance crosses the layer from the basolateral side. The term Papp denotes a coefficient for how fast a substance crosses the barrier. Higher therefore signals fast passage. A word on the IC50: it is the midpoint of a concentration-inhibition curve.

Chain of catalytic domain of recombinant human MMP-8 (P22894 100-262 limits assumed): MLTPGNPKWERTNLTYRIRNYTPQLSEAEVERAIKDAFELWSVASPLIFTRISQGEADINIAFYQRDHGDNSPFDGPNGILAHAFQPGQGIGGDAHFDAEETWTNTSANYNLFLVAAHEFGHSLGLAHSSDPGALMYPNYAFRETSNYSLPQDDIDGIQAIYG

In “Rat pharmacokinetics”, `CCNC(=O)c1nc(-c2ccc3[nH]c(-c4nc(C)no4)cc3c2)c(C)[nH]1` [Compound 15, 4-Methyl-5-[2-(3-methyl-[1,2,4]oxadiazol-5-yl)-1H-indol-5-yl]-1H-imidazole-2-carboxylic Acid Ethylamide] gave a half-life of 1.8 h.

Take `Cc1noc(-c2cc3cc(-c4nc(C(=O)NCc5ccncc5)[nH]c4C)ccc3[nH]2)n1` [Compound 17, 4-Methyl-5-[2-(3-methyl-[1,2,4]oxadiazol-5-yl)-1H-indol-5-yl]-1H-imidazole-2-carboxylic Acid (Pyridin-4-ylmethyl)-amide]: in the data set “Rat pharmacokinetics”, the half-life was 0.9 h. In “Caco-2 permeability”, this compound had a Papp A→B at 150 min, 50 mM of 3.5 ×10⁻⁶ cm/s and a Papp B→A at 150 min, 50 mM of 9 ×10⁻⁶ cm/s. This compound showed an apparent permeability coefficient (Papp) in “PAMPA permeability” of 29 ×10⁻⁶ cm/s. In addition, in “hPPB”, the “hPPB (% bound)” value amounted to 93 % bound. The IC50 in data set [1] is 3.1 µM. Besides, the “overall mean arthritic score vs vehicle control” value in data set [2] is recorded as “significantly reduced”.

On to `Cc1noc(-c2cc3cc(-c4[nH]c(C(=O)NCc5ccccc5)nc4C)ccc3[nH]2)n1` [Compound 21, 4-Methyl-5-[2-(3-methyl-[1,2,4]oxadiazol-5-yl)-1H-indol-5-yl]-1H-imidazole-2-carboxylic Acid Benzylamide], for which the “loss of potency relative to 13” value in data set [3] stood at 10 fold.
